# In ChEMBL document CHEMBL4346665, “Synthesis and evaluation of tetrahydroquinolin-2(1H)-one derivatives as novel anti-pancreatic cancer agents via targeting autophagy” (Eur J Med Chem, 2019):
# Active and inactive are the calls of the source. The calls are words filed in the database; no cut-off is given here.
# Legend:
# PANC-1 [1] = assay: Growth inhibition of human PANC1 cells in nutrient-deprived medium at 10 uM incubated for 24 hrs by MTT assay (reference value: 0.0 +/- 1.9%); assay type: functional; conditions: PANC-1, 24 h
# PANC-1 [2] = assay: Growth inhibition of human PANC1 cells in nutrient-rich medium at 10 uM incubated for 24 hrs by MTT assay (reference value: 0.0 +/- 3.8%); assay type: functional; conditions: PANC-1, 24 h
# PANC-1 [3] = assay: Growth inhibition of human PANC1 cells in nutrient-deprived medium incubated for 24 hrs by MTT assay; assay type: functional, cell-based; conditions: PANC-1, 24 h
# [4] = Cytotoxicity against mouse NCTC-1469 cells up to 20 uM incubated for 24 hrs by MTT assay; assay type: cell-based
# PANC-1 [5] = assay: Inhibition of colony formation in human PANC1 cells in nutrient-deprived medium treated for 24 hrs followed by compound washout and subsequent incubation for 14 days by crystal violet staining based assay; assay type: functional, cell-based
# Summary of the method: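 Clonogenic assay of PANC-1 under NDC across several concentrations. Surviving colonies counted, mean ± S.D., n = 3.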
# PANC-1 [6] = assay: Induction of apoptosis in human PANC1 cells in nutrient-deprived medium assessed as live cells at 5 uM incubated for 24 hrs by Annexin V-FITC/PI double staining based flow cytometric analysis (reference value: 85.75 to 96.8%); assay type: functional
# Summary of the method: (§1)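 PANC-1 cells under NDC exposed 24 h at 5.0, 10.0 or 20.0 µM. Annexin V-FITC/PI double staining, flow cytometric quantification of live, early apoptotic, late apoptotic and necrotic fractions. Arctigenin as positive control.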
# PANC-1 [7] = assay: Induction of apoptosis in human PANC1 cells in nutrient-deprived medium assessed as early apoptotic cells at 5 uM incubated for 24 hrs by Annexin V-FITC/PI double staining based flow cytometric analysis (reference value: 0.22 to 14.25%); assay type: functional; summary of the method: as §1
# PANC-1 [8] = assay: Induction of apoptosis in human PANC1 cells in nutrient-deprived medium assessed as late apoptotic cells at 5 uM incubated for 24 hrs by Annexin V-FITC/PI double staining based flow cytometric analysis (reference value: 0 to 0.9%); assay type: functional; summary of the method: as §1
# PANC-1 [9] = assay: Induction of apoptosis in human PANC1 cells in nutrient-deprived medium assessed as necrotic cells at 5 uM incubated for 24 hrs by Annexin V-FITC/PI double staining based flow cytometric analysis (reference value: 0 to 2.8%); assay type: functional; summary of the method: as §1
# PANC-1 [10] = assay: Induction of apoptosis in human PANC1 cells in nutrient-deprived medium assessed as live cells at 10 uM incubated for 24 hrs by Annexin V-FITC/PI double staining based flow cytometric analysis (reference value: 85.75 to 96.8%); assay type: functional; summary of the method: as §1
# PANC-1 [11] = assay: Induction of apoptosis in human PANC1 cells in nutrient-deprived medium assessed as early apoptotic cells at 10 uM incubated for 24 hrs by Annexin V-FITC/PI double staining based flow cytometric analysis (reference value: 0.22 to 14.25%); assay type: functional; summary of the method: as §1
# PANC-1 [12] = assay: Induction of apoptosis in human PANC1 cells in nutrient-deprived medium assessed as late apoptotic cells at 10 uM incubated for 24 hrs by Annexin V-FITC/PI double staining based flow cytometric analysis (reference value: 0 to 0.9%); assay type: functional; summary of the method: as §1
# PANC-1 [13] = assay: Induction of apoptosis in human PANC1 cells in nutrient-deprived medium assessed as necrotic cells at 10 uM incubated for 24 hrs by Annexin V-FITC/PI double staining based flow cytometric analysis (reference value: 0 to 2.8%); assay type: functional; summary of the method: as §1
# PANC-1 [14] = assay: Induction of apoptosis in human PANC1 cells in nutrient-deprived medium assessed as live cells at 20 uM incubated for 24 hrs by Annexin V-FITC/PI double staining based flow cytometric analysis (reference value: 85.75 to 96.8%); assay type: functional; summary of the method: as §1
# PANC-1 [15] = assay: Induction of apoptosis in human PANC1 cells in nutrient-deprived medium assessed as early apoptotic cells at 20 uM incubated for 24 hrs by Annexin V-FITC/PI double staining based flow cytometric analysis (reference value: 0.22 to 14.25%); assay type: functional; summary of the method: as §1
# PANC-1 [16] = assay: Induction of apoptosis in human PANC1 cells in nutrient-deprived medium assessed as late apoptotic cells at 20 uM incubated for 24 hrs by Annexin V-FITC/PI double staining based flow cytometric analysis (reference value: 0 to 0.9%); assay type: functional; summary of the method: as §1
# PANC-1 [17] = assay: Induction of apoptosis in human PANC1 cells in nutrient-deprived medium assessed as necrotic cells at 20 uM incubated for 24 hrs by Annexin V-FITC/PI double staining based flow cytometric analysis (reference value: 0 to 2.8%); assay type: functional; summary of the method: as §1
# PANC-1 [18] = assay: Induction of apoptosis in human PANC1 cells in nutrient-deprived medium incubated for 24 hrs by Annexin V-FITC/PI double staining based flow cytometric analysis; assay type: functional, cell-based; summary of the method: as §1
# PANC-1 [19] = assay: Antitumor activity against human PANC1 cells xenografted in nude mouse assessed as reduction in tumor size at 20 mg/kg, ip administered daily for 4 weeks post tumor inoculation and observed on day 9; assay type: functional
# Summary of the method: (§2)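 PANC-1 xenografts in nude mice. Dosing daily at 5, 10 or 20 mg/kg/day for 30 days, or 30 mg/kg every three days for the gemcitabine reference. Tumor volume from diameters and tumor weight at end of study. Body weight monitored, kidney and liver examined. T1-weighted MRI on day 30 with Gd-DTPA contrast via tail vein. Mean ± S.D., n = 5, vs control group.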
# PANC-1 [20] = assay: Antitumor activity against human PANC1 cells xenografted in ip dosed nude mouse assessed as reduction in tumor size administered daily for 4 weeks post tumor inoculation and observed on day 21 to 30; assay type: functional, organism-based; summary of the method: as §2
# [21] = Toxicity in human PANC1 cells xenografted in nude mouse assessed as mortality at 5 to 20 mg/kg, ip administered daily for 4 weeks post tumor inoculation; assay type: organism-based; conditions: in vivo, 672 h
# Summary of the method: (§3)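 PANC-1 xenografts in nude mice, 5 per group. Daily injections of 5, 10 or 20 mg/kg for 30 days. Gemcitabine reference arm dosed at 30 mg/kg every three days, compared with untreated controls. Body weight tracked through dosing and deaths recorded. Tumour diameters measured over time and tumours weighed at endpoint. Kidneys and liver examined for lesions.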
# [22] = Toxicity in human PANC1 cells xenografted in nude mouse assessed as pathological changes in liver at 20 mg/kg, ip administered daily for 4 weeks post tumor inoculation by hematoxylin and eosin staining based assay; assay type: organism-based; conditions: in vivo, 672 h; summary of the method: as §2
# [23] = Toxicity in human PANC1 cells xenografted in nude mouse assessed as pathological changes in kidney at 20 mg/kg, ip administered daily for 4 weeks post tumor inoculation by hematoxylin and eosin staining based assay; assay type: organism-based; conditions: in vivo, 672 h; summary of the method: as §2
# [24] = Toxicity in human PANC1 cells xenografted in nude mouse assessed as change in body weight at 5 to 20 mg/kg, ip administered daily for 4 weeks post tumor inoculation; assay type: organism-based; conditions: in vivo, 672 h; summary of the method: as §3
# PANC-1 [25] = assay: Antitumor activity against human PANC1 cells xenografted in nude mouse assessed as reduction in tumor size at 5 to 20 mg/kg, ip administered daily for 4 weeks post tumor inoculation by Gd-DTPA based T1 weighted MRI analysis; assay type: functional, organism-based; summary of the method: as §2
# PANC-1 [26] = assay: Induction of autophagy in human PANC1 cells in nutrient-deprived medium assessed as reduction in percentage area of LC3 at 10 uM incubated for 24 hrs by DAPI staining based confocal microscopic analysis; assay type: functional, cell-based
# Summary of the method: (§4)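 LC3-transfected PANC-1 cells under NNC, NDC, or NDC plus 10 µM compound. Cells co-labeled for LC3B and DAPI and imaged by confocal microscopy. LC3 puncta number, percentage area and mean intensity quantified.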
# PANC-1 [27] = assay: Induction of autophagy in human PANC1 cells in nutrient-deprived medium assessed as reduction in mean intensity of LC3 at 10 uM incubated for 24 hrs by DAPI staining based confocal microscopic analysis; assay type: functional, cell-based; summary of the method: as §4
# PANC-1 [28] = assay: Antitumor activity against human PANC1 cells xenografted in nude mouse assessed as reduction in tumor size at 20 mg/kg, ip administered daily for 4 weeks post tumor inoculation and observed on day 6; assay type: functional, organism-based; summary of the method: as §2
# PANC-1 [29] = assay: Antitumor activity against human PANC1 cells xenografted in nude mouse assessed as reduction in tumor weight at 20 mg/kg, ip administered daily for 4 weeks post tumor inoculation; assay type: functional, organism-based; summary of the method: as §2
# PANC-1 [30] = assay: Inhibition of autophagy in human PANC1 cells in nutrient-deprived medium assessed as accumulation of SQSTM1 protein at 10 uM incubated for 1 to 6 hrs by Western blot analysis
# PANC-1 [31] = assay: Inhibition of autophagy in human PANC1 cells in nutrient-deprived medium assessed as reduction in LC3-2 expression level at 10 uM incubated for 1 to 6 hrs by Western blot analysis
# PANC-1 [32] = assay: Antitumor activity against human PANC1 cells xenografted in nude mouse assessed as reduction in tumor size at 30 mg/kg, ip administered every 3 days for 4 weeks post tumor inoculation; assay type: functional, organism-based; summary of the method: as §2
# PANC-1 [33] = assay: Antitumor activity against human PANC1 cells xenografted in nude mouse assessed as reduction in tumor weight at 30 mg/kg, ip administered every 3 days for 4 weeks post tumor inoculation; assay type: functional, organism-based; summary of the method: as §2
# [34] = Toxicity in human PANC1 cells xenografted in nude mouse assessed as change in body weight at 30 mg/kg, ip administered every 3 days for 4 weeks post tumor inoculation; assay type: organism-based; conditions: in vivo; summary of the method: as §2
# [35] = Toxicity in human PANC1 cells xenografted in nude mouse assessed as pathological changes in kidney at 30 mg/kg, ip administered every 3 days for 4 weeks post tumor inoculation by hematoxylin and eosin staining based assay; assay type: organism-based; conditions: in vivo; summary of the method: as §2
# [36] = Toxicity in human PANC1 cells xenografted in nude mouse assessed as pathological changes in liver at 30 mg/kg, ip administered every 3 days for 4 weeks post tumor inoculation by hematoxylin and eosin staining based assay; assay type: organism-based; conditions: in vivo; summary of the method: as §2
SMILES,inhibition at 10 µM (PANC-1 [1]) [%],inhibition at 10 µM (PANC-1 [2]) [%],IC50 (PANC-1 [3]) [µM],Activity (PANC-1 [6]) [%],Activity (PANC-1 [7]) [%],Activity (PANC-1 [8]) [%],Activity (PANC-1 [9]) [%],Activity (PANC-1 [10]) [%],Activity (PANC-1 [11]) [%],Activity (PANC-1 [12]) [%],Activity (PANC-1 [13]) [%],Activity (PANC-1 [14]) [%],Activity (PANC-1 [15]) [%],Activity (PANC-1 [16]) [%],Activity (PANC-1 [17]) [%],also measured
CC(C)=CCC/C(C)=C/CC1Cc2c(OCCCNC(=O)c3cccs3)cc(=O)n(CCCO)c2CC1(C)C (configuration not stated),72.8,11.5,4.9,38.56,35.35,26,0.09,20.25,41.58,38.03,0.14,1.56,2.34,91.74,4.36,Activity [4]: Non-Toxic; inhibition (PANC-1 [5]): Dose-dependent effect; Activity (PANC-1 [18]): Dose-dependent effect; Activity (PANC-1 [19]): 71.25 mm3; Activity (PANC-1 [20]): Dose-dependent effect; Activity [21]: Non-Toxic; Activity [22]: Non-Toxic; Activity [23]: Non-Toxic; Activity [24]: Non-Toxic; Activity (PANC-1 [25]): Active; Activity (PANC-1 [26]): Active; Activity (PANC-1 [27]): Active; Activity (PANC-1 [28]): inactive; Activity (PANC-1 [29]): Active; Activity (PANC-1 [30]): Active; Activity (PANC-1 [31]): Active
COc1cc(C[C@H]2C(=O)OC[C@@H]2Cc2ccc(OC)c(OC)c2)ccc1O [ARCTIGENIN],79.1,66.8,2.2,8.66,1.43,83.08,6.84,4.13,1.03,89.2,5.64,2.23,1.06,90.44,6.29,–
Nc1ccn([C@@H]2O[C@H](CO)[C@@H](O)C2(F)F)c(=O)n1 [GEMCITABINE],–,–,–,–,–,–,–,–,–,–,–,–,–,–,–,Activity (PANC-1 [32]): Active; Activity (PANC-1 [33]): Active; Activity [34]: Non-Toxic; Activity [35]: Non-Toxic; Activity [36]: Non-Toxic
CC(C)=CCC/C(C)=C/CC1Cc2c(OC(=O)Nc3ccccc3F)cc(=O)n(CCCO)c2CC1(C)C (configuration not stated),71.6,0,7.4,–,–,–,–,–,–,–,–,–,–,–,–,–
CC(C)=CCC1Cc2c(OC(=O)Nc3ccc(F)c(Cl)c3)cc(=O)n(CCCO)c2CC1(C)C (configuration not stated),79.8,0,6.8,–,–,–,–,–,–,–,–,–,–,–,–,–
